Assay results published in ChEMBL document CHEMBL1127047, “10,5-(Iminomethano)-10,11-dihydro-5H-dibenzo[a,d]cycloheptene and derivatives. Potent PCP receptor ligands” (J Med Chem, 1993).
“And” between values parts separate entries of the source, which are not always exact repeats. Equal values may be shown once.

Legend:
[1] = target: Glutamate NMDA receptor; assay: Inhibition of [3H]MK-801 binding to the PCP receptor site in guinea pig brain homogenate; type: tissue-based
[2] = In vitro neuroprotection against glutamate-induced toxicity at 5 uM using rat hippocampal cell cultures at 10 uM of glutamate; type: functional, Hippocampus
How it was run: (§1)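 Dissociated hippocampal cultures from 1–3 day postnatal Sprague–Dawley rats, papain-dissociated and treated with 5 μM cytosine arabinoside. Blind, coded test. In HEPES-buffered salt solution (pH 7.4, 32–34 °C), cultures got a 5 min preincubation with 1 μM glycine plus compound, then 5 min with glycine, compound and glutamate. Next day, 0.4% Trypan Blue; surviving cells in the grid were counted by phase contrast and expressed as % of highest count.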

[3] = In vitro neuroprotection against glutamate-induced toxicity at 10 uM using rat hippocampal cell cultures at 300 uM of glutamate; type: functional, Hippocampus; how it was run: as §1
[4] = In vitro neuroprotection against glutamate-induced toxicity at 5 uM using rat hippocampal cell cultures at 1000 uM of glutamate; type: functional, Hippocampus; how it was run: as §1
[5] = In vitro neuroprotection against glutamate-induced toxicity at 10 uM using rat hippocampal cell cultures at 100 uM of glutamate; type: functional, Hippocampus; how it was run: as §1
[6] = In vitro neuroprotection against glutamate-induced toxicity at 5 uM using rat hippocampal cell cultures at 300 uM of glutamate; type: functional, Hippocampus; how it was run: as §1
[7] = In vitro neuroprotection against glutamate-induced toxicity at 10 uM using rat hippocampal cell cultures at 0 uM of glutamate; type: functional, Hippocampus; how it was run: as §1
[8] = In vitro neuroprotection against glutamate-induced toxicity at 5 uM using rat hippocampal cell cultures at 100 uM of glutamate; type: functional, Hippocampus; how it was run: as §1
[9] = In vitro neuroprotection against glutamate-induced toxicity at 10 uM using rat hippocampal cell cultures at 10 uM of glutamate; type: functional, Hippocampus; how it was run: as §1
[10] = In vitro neuroprotection against glutamate-induced toxicity at 5 uM using rat hippocampal cell cultures at 0 uM of glutamate; type: functional, Hippocampus; how it was run: as §1
[11] = In vitro neuroprotection against glutamate-induced toxicity at 5 uM using rat hippocampal cell cultures at 3 uM of glutamate; type: functional, Hippocampus; how it was run: as §1
[12] = In vitro neuroprotection against glutamate-induced toxicity at 10 uM using rat hippocampal cell cultures at 3 uM of glutamate; type: functional, Hippocampus; how it was run: as §1
[13] = In vitro neuroprotection against glutamate-induced toxicity at 10 uM using rat hippocampal cell cultures at 30 uM of glutamate; type: functional, Hippocampus; how it was run: as §1
[14] = In vitro neuroprotection against glutamate-induced toxicity at 10 uM using rat hippocampal cell cultures at 1000 uM of glutamate; type: functional, Hippocampus; how it was run: as §1
[15] = In vitro neuroprotection against glutamate-induced toxicity at 5 uM using rat hippocampal cell cultures at 30 uM of glutamate; type: functional, Hippocampus; how it was run: as §1

For `COc1ccc2c(c1)C1CNC2Cc2ccc(Br)cc21` (stereo not given), the IC50 [1] was 0.114 µM.
For `CN1CC2c3ccccc3CC1c1ccccc12` (single isomer, unassigned; (+)), the Neuroprotection [2] was 65%, the Neuroprotection [3] was 56.6% and the Neuroprotection [4] was 23.3%. It also gave a Neuroprotection [5] of 84%, a Neuroprotection [6] of 58.7% and a Neuroprotection [7] of 97.8%. It also gave a Neuroprotection [8] of 59.9%, a Neuroprotection [9] of 90% and a Neuroprotection [10] of 91%. It also gave a Neuroprotection [11] of 74.7%, a Neuroprotection [12] of 93.6% and a Neuroprotection [13] of 92.1%. The Neuroprotection [14] was 53.3%, the Neuroprotection [15] was 62.7% and the IC50 [1] was 0.826 µM.
Work on `CC(=O)N1CC2c3ccccc3CC1c1ccccc12` (stereo not given) yielded an IC50 [1] of over 10 µM.
In the case of `Fc1ccc2c(c1)C1CNC(C2)c2ccccc21` (single isomer, unassigned; (-)), the IC50 [1] is reported as 0.531 µM.
For `Clc1ccc2c(c1)C1CNC2Cc2ccccc21` (stereo not given), the IC50 [1] was 0.69 µM.
For `Fc1ccc2c(c1)C1CNC(C2)c2ccccc21` (single isomer, unassigned; (+)), the IC50 [1] was 0.0155 µM.
Compound `COc1ccc2c(c1)C1CNC2Cc2ccc(Cl)cc21` (stereo not given) has an IC50 [1] of 0.113 µM.
Work on `Fc1ccc2c(c1)C1CNC(C2)c2ccc(F)cc21` (stereo not given) yielded an IC50 [1] of 0.0512 µM.
`Ic1ccc2c(c1)C1CNC(C2)c2ccccc21` (stereo not given) gave an IC50 [1] of 0.16 µM.
Compound `c1ccc2c(c1)CC1NCC2c2ccccc21` (single isomer, unassigned; (+)) has a Neuroprotection [2] of 76.3%, a Neuroprotection [4] of 40.5% and a Neuroprotection [6] of 57.2%. For the same compound, the Neuroprotection [8] was 73.9%, the Neuroprotection [10] was 93.6% and the Neuroprotection [11] was 68.8%. The Neuroprotection [15] was 73.3% and the IC50 [1] was 0.0376 µM and 0.0042 µM.
In the case of `CC12CNC(Cc3ccccc31)c1ccccc12` (stereo not given), the IC50 [1] is reported as 0.119 µM.
With `Clc1ccc2c(c1)C1CNC(C2)c2ccccc21` (stereo in doubt; (+)-13c) the IC50 [1] was 0.0321 µM.
`c1ccc2c(c1)CC1NCC2c2ccccc21` (stereo in doubt; 3) gave an IC50 [1] of 0.0594 µM.
Compound `CC(=O)N1CC2c3cc([N+](=O)[O-])ccc3CC1c1ccccc12` (stereo not given) has an IC50 [1] of over 10 µM.
`Nc1ccc2c(c1)C1CNC(C2)c2ccccc21` (stereo not given) showed an IC50 [1] of 0.486 µM.
`Cc1ccc2c(c1)C1CNC(C2)c2ccccc21` (stereo not given) gave an IC50 [1] of 0.108 µM.
For `Brc1ccc2c(c1)C1CNC(C2)c2ccccc21` (stereo not given), the IC50 [1] was 0.0517 µM.
With `c1ccc(-c2ccc3c(c2)C2CNC(C3)c3ccccc32)cc1` (stereo not given) the IC50 [1] was 0.421 µM.
`O=[N+]([O-])c1ccc2c(c1)C1CNC(C2)c2ccccc21` (stereo not given) showed an IC50 [1] of 4.3 µM.
For `COc1ccc2c(c1)C1CNC2Cc2ccccc21` (stereo not given), the IC50 [1] was 0.332 µM.
In the case of `COc1ccc2c(c1)C1CN(C)C2Cc2ccc(Br)cc21` (stereo not given), the IC50 [1] is reported as 0.643 µM.
`COc1ccc2c(c1)C1CNC(C2)c2ccccc21` (stereo not given) showed an IC50 [1] of 0.168 µM.
`c1ccc(CN2CC3c4ccccc4CC2c2ccccc23)nc1` (stereo not given) showed an IC50 [1] of over 10 µM.
`Clc1ccc2c(c1)C1CNC(C2)c2ccccc21` (stereo in doubt; (-)-13c) showed an IC50 [1] of 0.931 µM.
Compound `CC(C)N1CC2c3ccccc3CC1c1ccccc12` (stereo not given) has an IC50 [1] of 1.88 µM.
In the case of `c1ccc2c(c1)CC1NCC2c2ccccc21` (racemic), the Neuroprotection [2] is reported as 76.6%, the Neuroprotection [4] is reported as 25.5% and the Neuroprotection [6] is reported as 39.9%. The Neuroprotection [8] was 61.3%, the Neuroprotection [10] was 99.1% and the Neuroprotection [11] was 85.3%. The Neuroprotection [15] was 71.5%.
`Fc1ccc2c(c1)C1CNC(C2)c2ccccc21` (stereo in doubt; 13e) gave an IC50 [1] of 0.0294 µM.
Work on `C[C@]12N[C@H](Cc3ccccc31)c1ccccc12` [DIZOCILPINE] yielded a Neuroprotection [2] of 94.7%, a Neuroprotection [4] of 88.4% and a Neuroprotection [6] of 90.3%. It also gave a Neuroprotection [8] of 93.9%, a Neuroprotection [10] of 97.5% and a Neuroprotection [11] of 98.3%. It also gave a Neuroprotection [15] of 95.5%.
With `[N-]=[N+]=Nc1ccc2c(c1)C1CNC(C2)c2ccccc21` (stereo not given) the IC50 [1] was 0.5 µM.
`CN1CC2c3cc(Br)ccc3CC1c1ccccc12` (stereo not given) showed an IC50 [1] of 1.04 µM.
In the case of `Clc1ccc2c(c1)C1CNC(C2)c2ccccc21` (stereo in doubt; 13c), the IC50 [1] is reported as 0.0713 µM.
Compound `CN(C)CCCN1CC2c3ccccc3CC1c1ccccc12` (stereo not given) has an IC50 [1] of 12 µM.
